Assay results reported in ChEMBL document CHEMBL2034944, “Cytotoxic and anti-inflammatory triterpenoids from Toona ciliata” (J Nat Prod, 2012).

Experiments:
Assay type in all cases: functional, cell-based
MCF7 = test: Cytotoxicity against human MCF7 cells after 48 hrs by MTT assay; details: MCF7, 48 h
Summary of the method: (§1)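 MTT assay; cells grown in RPMI-1640 or DMEM with 10% FBS, 37 °C, 5% CO2. Adherent cells allowed to attach 12 h before dosing; suspension cells seeded just before dosing at 1 × 10^5 cells/mL. Exposure at 0.1, 1, 10, 100 and 500 μM in triplicate for 48 h. 5-fluorouracil and doxorubicin as positive controls. IC50 by Reed and Muench method.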

[1] = Cytotoxicity against human KB/VCR cells after 48 hrs by MTT assay; summary of the method: as §1
K562 = test: Cytotoxicity against human K562 cells after 48 hrs by MTT assay; details: K562, 48 h; summary of the method: as §1
SMMC-7721 = test: Cytotoxicity against human SMMC7721 cells after 48 hrs by MTT assay; details: SMMC-7721, 48 h; summary of the method: as §1
[2] = Cytotoxicity against multidrug-resistant human MCF7/ADR cells after 48 hrs by MTT assay; details: NCI/ADR-RES; summary of the method: as §1
KB = test: Cytotoxicity against human KB cells after 48 hrs by MTT assay; summary of the method: as §1
RAW264.7 = test: Antiinflammatory activity in mouse RAW264.7 cells assessed as inhibition of LPS-induced nitric oxide production pretreated for 2 hrs before LPS challenge measured after 18 hrs by Griess method
Summary of the method: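 RAW 264.7 mouse macrophages in RPMI 1640 with 10% heat-inactivated FBS, penicillin/streptomycin, 37 °C, 5% CO2. Seeded 1 × 10^5 per well, 24 h, then pretreated 2 h with compounds at 40, 20, 10, 5, 2.5 μM (DMSO ≤0.1% final). LPS 2 μg/mL for 18 h. Supernatant nitrite read with Griess reagent at 540 nm against NaNO2 standard curve; n = 4; IC50.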

Row | SMILES | IC50 (MCF7) [µM] | IC50 [1] [µM] | IC50 (K562) [µM] | IC50 (SMMC-7721) [µM] | IC50 [2] [µM] | IC50 (KB) [µM] | IC50 (RAW264.7) [µM]
1 | C[C@@H]([C@@H](O)[C@H](O)[C@H](O)C(C)(C)O)[C@@H]1CC[C@]2(C)C3=CC[C@H]4C(C)(C)C(=O)CC[C@]4(C)[C@H]3CC[C@@]12C | 17.1 | 32.1 | 11.2 | 19.4 | 22.6 | 10.2 | 
2 | C=C1[C@@H]([C@@]2(C)C=CC(=O)C(C)(C)[C@@H]2CC(=O)OC)[C@H](OC(C)=O)[C@H](OC(C)=O)[C@@]2(C)[C@H](C3=CCOC3=O)C[C@H]3O[C@]132 | > 50 | > 50 | > 50 | > 50 | > 50 | > 50 | 20.9
3 | C=C1[C@@H]([C@@]2(C)C=CC(=O)C(C)(C)[C@@H]2CC(=O)OC)[C@@H](OC(C)=O)[C@H](OC(C)=O)[C@@]2(C)[C@H](C3=CC(O)OC3=O)C[C@H]3O[C@]132 (stereo partly specified) |  |  |  |  |  |  | 41.4
4 | C=C1[C@@H]([C@@]2(C)C=CC(=O)C(C)(C)[C@@H]2CC(=O)OC)[C@@H](OC(C)=O)[C@H](OC(C)=O)[C@@]2(C)[C@H](C3=CC(=O)OC3O)C[C@H]3O[C@]132 (stereo partly specified) |  |  |  |  |  |  | 38.9
5 | C[C@@H]1C[C@H]2[C@@H]3CCC4=CC(=O)C=C[C@]4(C)[C@@]3(F)[C@@H](O)C[C@]2(C)[C@@]1(O)C(=O)CO [DEXAMETHASONE] |  |  |  |  |  |  | 0.98
6 | COc1cccc2c1C(=O)c1c(O)c3c(c(O)c1C2=O)C[C@@](O)(C(=O)CO)C[C@@H]3O[C@H]1C[C@H](N)[C@H](O)[C@H](C)O1 [DOXORUBICIN] |  | 0.45 |  |  | > 50 |  | 
7 | O=c1[nH]cc(F)c(=O)[nH]1 [FLUOROURACIL] | > 100 | 33.4 | 2.1 | > 100 | > 100 | 6.8 | 
8 | CC(C)(O)[C@@H]1OC[C@H]([C@@H]2CC=C3[C@]4(C)C(=O)C[C@H]5C(C)(C)C(=O)C=C[C@]5(C)[C@H]4[C@H](O)C[C@]32C)C[C@H]1O [TOONACILIATAVARIN A] | > 50 | > 50 | > 50 | > 50 | > 50 | > 50 | 9.4
9 | CC(=O)O[C@@H]1C[C@H]2C(C)(C)C(=O)C=C[C@]2(C)[C@H]2[C@H](O)C[C@]3(C)C(=CC[C@H]3[C@H]3CO[C@@H](C(C)(C)O)[C@H](O)C3)[C@@]21C [TOONACILIATAVARIN B] | > 50 | > 50 | > 50 | > 50 | > 50 | > 50 | 7.9
10 | CC(=O)O[C@@H]1C[C@H]2C(C)(C)C(=O)C=C[C@]2(C)[C@H]2[C@H](O)C[C@]3(C)C(=CC[C@H]3[C@H]3COC(C)(C)[C@@H](O)[C@H](O)C3)[C@@]21C [TOONACILIATAVARIN C] | > 50 | > 50 | > 50 | > 50 | > 50 | > 50 | 11
11 | CC1(C)OC[C@H]([C@@H]2CC[C@]3(C)C4=CC[C@H]5C(C)(C)[C@@H](O)CC[C@]5(C)[C@H]4CC[C@@]23C)C[C@@H](O)[C@@H]1O [TOONACILIATAVARIN D] | > 50 | > 50 | 43.1 | 31.4 | > 50 | 39.5 | 33.4
12 | CC1(C)C(=O)C=C[C@]2(C)C3=CC[C@@]4(C)[C@H](C5=CC(=O)OC5O)C[C@H]5O[C@]54[C@]3(C)C(=O)C[C@@H]12 (stereo partly specified) [TOONACILIATAVARIN F] | > 50 | > 50 | > 50 | > 50 | > 50 | > 50 | 28.8
13 | CC1(C)C(=O)C=C[C@]2(C)C3=CC[C@@]4(C)[C@H](C5=CC(O)OC5=O)C[C@H]5O[C@]54[C@]3(C)C(=O)C[C@@H]12 (stereo partly specified) [TOONACILIATAVARIN G] | > 50 | > 50 | > 50 | > 50 | > 50 | > 50 | 15.2
